The source made the active and inactive calls. The rule behind the calls is not given here.
Tests used:
Rhizopus arrhizus [1] = experiment: Antimicrobial activity against Rhizopus oryzae isolate 6725 after 24 hrs in RMPI 1640 medium by broth microdilution method; type: functional, organism-based
Outline: (§1)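 Broth microdilution in RPMI 1640 with […], without bicarbonate. Colistin was serially diluted 64 to 0.06 μg/ml. Spores came from YAG plates grown 48–72 h at 37°C, were filtered and counted, and were inoculated at 0.5 × 10^4 to 4 × 10^4 cells/ml. Plates were incubated 24 h at 37°C. MIC was read visually as the lowest concentration giving 100% growth inhibition.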

Mucor circinelloides [2] = experiment: Antimicrobial activity against Mucor circinelloides isolate 4480 after 24 hrs in yeast nitrogen base complete medium by broth microdilution method; type: functional, organism-based
Outline: (§2)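 Broth microdilution in YNB complete medium with colistin at 128 to 0.12 μg/ml. Freshly collected spores were inoculated at 0.5 × 10^4 to 4 × 10^4 cells/ml and incubated 24 h at 37°C. MIC was read visually as the lowest concentration with complete (100%) growth inhibition.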

Rhizopus arrhizus [3] = experiment: Antimicrobial activity against Rhizopus oryzae at 32 ug/disk after 24 hrs by disk diffusion method; type: functional, organism-based
Outline: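 Paper disks loaded with 8, 16 or 32 μg colistin were placed on agar plates inoculated with 200 μl of a 10^6 cells/ml R. oryzae spore suspension. After 24 h at 37°C, the diameter of the inhibition zone was measured.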

Rhizopus microsporus [4] = experiment: Antimicrobial activity against Rhizopus microsporus isolate 6164 after 24 hrs in yeast nitrogen base complete medium by broth microdilution method; type: functional; outline: as §2
Rhizopus arrhizus [5] = experiment: Antimicrobial activity against Rhizopus oryzae assessed as plasma membrane disruption-related ATP release at 8 ug/ml after 30 mins by Cell Titer-Glo luminescent assay; type: functional, organism-based
Outline: (§3)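 Spores at 10^7 cells/ml in RPMI 1640 were germinated about 6 h at 37°C. Germlings were resuspended in RPMI with colistin at 8 or 32 μg/ml, or drug-free, and shaken at 37°C. Supernatants taken at 5, 30, 60 and 90 min were assayed for released ATP by CellTiter-Glo luminescence.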

Rhizopus arrhizus [6] = experiment: Antimicrobial activity against Rhizopus oryzae isolate 6093 after 24 hrs in RMPI 1640 medium by broth microdilution method; type: functional, organism-based; outline: as §1
Rhizopus arrhizus [7] = experiment: Antimicrobial activity against Rhizopus oryzae assessed as plasma membrane disruption-related ATP release at 32 ug/ml after 30 mins by Cell Titer-Glo luminescent assay; type: functional, organism-based; outline: as §3
Rhizopus arrhizus [8] = experiment: Antimicrobial activity against Rhizopus oryzae assessed as reduction in hyphal viability at 8 ug/ml after 24 hrs by XTT assay; type: functional, organism-based
Outline: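 R. oryzae mycelia were shaken at 37°C in RPMI 1640 with colistin, amphotericin B or both; drug-free RPMI served as control. At 0, 2, 6 and 24 h, pellets received XTT (1 mg) plus menadione (0.17 mg) in 1 ml PBS for 1 h at 37°C, then OD405 was read. Viability is drug OD405 divided by control OD405; at least three experiments.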

Rhizopus arrhizus [9] = experiment: Antimicrobial activity against Rhizopus oryzae isolate 6093 after 24 hrs in yeast nitrogen base complete medium by broth microdilution method; type: functional, organism-based
Outline: (§4)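 Microdilution was done in yeast nitrogen base complete medium, with colistin serially diluted 128 to 0.12 μg/ml. Spores were harvested from YAG plates (48–72 h, 37°C), washed, filtered and counted, then added at 0.5 × 10^4 to 4 × 10^4 cells/ml. After 24 h at 37°C, MIC was taken visually as the lowest concentration with complete growth inhibition.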

Rhizopus arrhizus [10] = experiment: Antimicrobial activity against Rhizopus oryzae isolate 5879 after 24 hrs in RMPI 1640 medium by broth microdilution method; type: functional, organism-based; outline: as §1
Rhizopus arrhizus [11] = experiment: Antimicrobial activity against Rhizopus oryzae isolate 5879 after 24 hrs in yeast nitrogen base complete medium by broth microdilution method; type: functional, organism-based; outline: as §4
Mucor circinelloides [12] = experiment: Antimicrobial activity against Mucor circinelloides isolate 4818 after 24 hrs in yeast nitrogen base complete medium by broth microdilution method; type: functional, organism-based; outline: as §2
[13] = test system: Cunninghamella bertholletiae; experiment: Antimicrobial activity against Cunninghamella bertholletiae isolate 5633 after 24 hrs in yeast nitrogen base complete medium by broth microdilution method; type: functional, organism-based; outline: as §2
Rhizopus homothallicus [14] = experiment: Antimicrobial activity against Rhizopus homothallicus isolate 5910 after 24 hrs in yeast nitrogen base complete medium by broth microdilution method; type: functional; outline: as §2
Rhizopus arrhizus [15] = experiment: Fungicidal activity against Rhizopus oryzae 5799 after 6 hrs by DiBAC staining; type: functional, organism-based
Outline: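 Spores were grown to mycelia in RPMI 1640 plus 0.15% Junlon, shaken 18 h at 37°C. Mycelia were pelleted and exposed 6 h at 37°C with shaking to colistin (two levels), amphotericin B 2 μg/ml, or drug-free medium. They were washed in MOPS pH 7, stained with DiBAC 2 μg/ml for 1 h in the dark at ambient temperature, and imaged by fluorescence microscopy with an FITC filter.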

Rhizopus homothallicus [16] = experiment: Antimicrobial activity against Rhizopus homothallicus isolate 5910 after 24 hrs in RMPI 1640 medium by broth microdilution method; type: functional
Outline: (§5)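 Colistin was serially diluted from 64 to 0.06 μg/ml in RPMI 1640 with glucamine and without bicarbonate. Fresh spores from 48–72 h YAG plates were added at 0.5 × 10^4 to 4 × 10^4 cells/ml. Plates were incubated 24 h at 37°C. MIC was read visually as the lowest concentration giving 100% growth inhibition.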

Rhizopus microsporus [17] = experiment: Antimicrobial activity against Rhizopus microsporus isolate 6164 after 24 hrs in RMPI 1640 medium by broth microdilution method; type: functional; outline: as §5
[18] = test system: Cunninghamella bertholletiae; experiment: Antimicrobial activity against Cunninghamella bertholletiae isolate 5633 after 24 hrs in RMPI 1640 medium by broth microdilution method; type: functional, organism-based; outline: as §5
Rhizopus homothallicus [19] = experiment: Antimicrobial activity against Rhizopus homothallicus isolate 6360 after 24 hrs in RMPI 1640 medium by broth microdilution method; type: functional; outline: as §5
Rhizopus arrhizus [20] = experiment: Antimicrobial activity against Rhizopus oryzae assessed as cytoplasmic vacuolar swelling and bleb formation at 32 ug/ml by transmission electron microscopy; type: functional, organism-based
Rhizopus arrhizus [21] = experiment: Antimicrobial activity against Rhizopus oryzae isolate 6725 after 24 hrs in yeast nitrogen base complete medium by broth microdilution method; type: functional, organism-based; outline: as §4
Mucor circinelloides [22] = experiment: Antimicrobial activity against Mucor circinelloides isolate 5904 after 24 hrs in RMPI 1640 medium by broth microdilution method; type: functional, organism-based; outline: as §5
Mucor circinelloides [23] = experiment: Antimicrobial activity against Mucor circinelloides isolate 4480 after 24 hrs in RMPI 1640 medium by broth microdilution method; type: functional, organism-based; outline: as §5
Rhizopus = experiment: Antimicrobial activity against Rhizopus sp. isolate 4523 after 24 hrs in yeast nitrogen base complete medium by broth microdilution method; type: functional, organism-based; outline: as §4
Rhizopus homothallicus [24] = experiment: Antimicrobial activity against Rhizopus homothallicus isolate 6360 after 24 hrs in yeast nitrogen base complete medium by broth microdilution method; type: functional; outline: as §2
Rhizopus homothallicus [25] = experiment: Antimicrobial activity against Rhizopus homothallicus isolate 5790 after 24 hrs in yeast nitrogen base complete medium by broth microdilution method; type: functional; outline: as §2

- MIC (Rhizopus arrhizus [1]): 16 µg/mL
- MIC (Mucor circinelloides [2]): 128 µg/mL
- MIC (Rhizopus microsporus [4]): 128 µg/mL
- MIC (Rhizopus arrhizus [6]): 16 µg/mL
- MIC (Rhizopus arrhizus [9]): 128 µg/mL
- MIC (Rhizopus arrhizus [10]): 32 µg/mL
- MIC (Rhizopus arrhizus [11]): 128 µg/mL
- MIC (Mucor circinelloides [12]): 128 µg/mL
- MIC [13]: 128 µg/mL
- MIC (Rhizopus homothallicus [14]): 128 µg/mL
- MIC (Rhizopus homothallicus [16]): 32 µg/mL
- MIC (Rhizopus microsporus [17]): 32 µg/mL
- MIC [18]: 16 µg/mL
- MIC (Rhizopus homothallicus [19]): 32 µg/mL
- MIC (Rhizopus arrhizus [21]): 128 µg/mL
- MIC (Mucor circinelloides [22]): 16 µg/mL
- MIC (Mucor circinelloides [23]): 16 µg/mL
- MIC (Rhizopus): 128 µg/mL
- MIC (Rhizopus homothallicus [24]): 128 µg/mL
- MIC (Rhizopus homothallicus [25]): 128 µg/mL
Sequence: COLISTIN
- MFC (Rhizopus arrhizus [1]): 32 µg/mL
- MFC (Mucor circinelloides [2]): > 128 µg/mL
- inhibition zone (IZ) (Rhizopus arrhizus [3]): 21 mm
- MFC (Rhizopus microsporus [4]): > 128 µg/mL
- Activity (Rhizopus arrhizus [5]): Active
- MFC (Rhizopus arrhizus [6]): 32 µg/mL
- Activity (Rhizopus arrhizus [7]): Active
- inhibition (Rhizopus arrhizus [8]): inactive
- MFC (Rhizopus arrhizus [9]): > 128 µg/mL
- MFC (Rhizopus arrhizus [10]): 32 µg/mL
- MFC (Rhizopus arrhizus [11]): > 128 µg/mL
- MFC (Mucor circinelloides [12]): > 128 µg/mL
- MFC [13]: > 128 µg/mL
- MFC (Rhizopus homothallicus [14]): > 128 µg/mL
- Activity (Rhizopus arrhizus [15]): Dose-dependent effect
- MFC (Rhizopus homothallicus [16]): 32 µg/mL
- MFC (Rhizopus microsporus [17]): 64 µg/mL
- MFC [18]: 64 µg/mL
- MFC (Rhizopus homothallicus [19]): 64 µg/mL
- Activity (Rhizopus arrhizus [20]): Active
- MFC (Rhizopus arrhizus [21]): > 128 µg/mL
- MFC (Mucor circinelloides [22]): 64 µg/mL
- MFC (Mucor circinelloides [23]): 32 µg/mL
- MFC (Rhizopus): > 128 µg/mL
- MFC (Rhizopus homothallicus [24]): > 128 µg/mL
- MFC (Rhizopus homothallicus [25]): > 128 µg/mL
